# Laboratory results as given in ChEMBL document CHEMBL1124924, “Aromatic thiazole derivatives: structurally novel and selective serotonin-3 receptor antagonists” (J Med Chem, 1990).
# What was measured:
# Rattus norvegicus [1] = assay: Percent inhibition of serotonin-induced B-J reflex (Bezold-Jarisch reflex)in the right femoral vein of rat at a dose of 50 ug/kg; type: functional
# How it was run: (§1)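 Rats given test compound and serotonin intravenously through a cannula in the right femoral vein. Von Bezold-Jarisch reflex read as blockade of serotonin-induced bradycardia. Otherwise run by a previously published procedure.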
# Rattus norvegicus [2] = assay: Percent response to 100 ug/kg serotonin was determined as blockade of serotonin-induced bradycardia in anesthetized rat; type: functional
# How it was run: (§2)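 Rat von Bezold–Jarisch reflex, read as blockade of serotonin-induced bradycardia. Test compound and serotonin were both given iv through a cannula in the right femoral vein.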
# [3] = target: T1, Serotonin 3 (5-HT3) receptor (Rattus norvegicus, UniProt P35563+Q9JJ16); assay: In vitro displacement of [3H]ICS-205-930 from 5-hydroxytryptamine 3 receptor in cultured NG-108-15 […] cells
# T1 sequence (P35563 whole entry): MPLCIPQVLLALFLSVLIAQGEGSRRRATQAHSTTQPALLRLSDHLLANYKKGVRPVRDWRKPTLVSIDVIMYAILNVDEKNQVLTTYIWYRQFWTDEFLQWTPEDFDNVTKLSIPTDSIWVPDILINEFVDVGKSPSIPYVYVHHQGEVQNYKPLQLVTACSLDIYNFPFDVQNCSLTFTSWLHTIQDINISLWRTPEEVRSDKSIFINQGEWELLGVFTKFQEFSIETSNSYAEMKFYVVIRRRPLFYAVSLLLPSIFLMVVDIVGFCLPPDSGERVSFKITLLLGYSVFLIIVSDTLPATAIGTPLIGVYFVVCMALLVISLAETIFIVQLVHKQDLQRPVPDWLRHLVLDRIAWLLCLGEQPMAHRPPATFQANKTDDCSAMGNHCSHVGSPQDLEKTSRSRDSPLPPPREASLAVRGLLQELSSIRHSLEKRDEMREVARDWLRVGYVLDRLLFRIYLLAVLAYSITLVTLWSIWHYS
# T1 sequence (Q9JJ16 whole entry): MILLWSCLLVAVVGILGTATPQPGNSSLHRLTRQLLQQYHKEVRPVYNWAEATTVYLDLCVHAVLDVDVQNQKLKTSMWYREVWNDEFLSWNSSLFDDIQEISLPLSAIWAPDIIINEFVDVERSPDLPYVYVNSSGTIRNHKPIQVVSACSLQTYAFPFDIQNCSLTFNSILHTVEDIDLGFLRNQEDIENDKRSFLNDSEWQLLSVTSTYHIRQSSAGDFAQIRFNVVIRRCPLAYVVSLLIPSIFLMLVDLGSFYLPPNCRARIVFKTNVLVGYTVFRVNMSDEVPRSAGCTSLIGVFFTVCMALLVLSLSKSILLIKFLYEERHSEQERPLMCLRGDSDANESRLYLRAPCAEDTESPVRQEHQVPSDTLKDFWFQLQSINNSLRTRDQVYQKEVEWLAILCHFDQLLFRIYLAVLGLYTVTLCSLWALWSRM
# Rattus norvegicus [4] = assay: Percent inhibition of serotonin-induced B-J reflex (Bezold-Jarisch reflex)in the right femoral vein of rat at a dose of 10 ug/kg; type: functional; how it was run: as §1
# Rattus norvegicus [5] = assay: (§3) Percent inhibition of serotonin-induced B-J reflex (Bezold-Jarisch reflex)in the right femoral vein of rat at a dose of 100 ug/kg; type: functional; how it was run: as §2
# Rattus norvegicus [6] = assay: (§4) Percent inhibition of serotonin-induced B-J reflex (Bezold-Jarisch reflex)in the right femoral vein of rat at a dose of 2 ug/kg; type: functional; how it was run: as §1
# Rattus norvegicus [7] = assay: as §3; type: functional; how it was run: as §1; remark: listed apart in the source
# Rattus norvegicus [8] = assay: Percent inhibition of serotonin-induced B-J reflex (Bezold-Jarisch reflex)in the right femoral vein of rat at a dose of 20 ug/kg; type: functional; how it was run: as §2
# Rattus norvegicus [9] = assay: Percent inhibition of serotonin-induced B-J reflex (Bezold-Jarisch reflex)in the right femoral vein of rat at a dose of 1 mg/kg po; type: functional
# Rattus norvegicus [10] = assay: as §4; type: functional; how it was run: as §2; remark: listed apart in the source
Structure (SMILES),Response (Rattus norvegicus [2]) [%],Ki [3] [nM],inhibition in vivo at 0.002 mg/kg (Rattus norvegicus [6]) [%],inhibition in vivo at 0.02 mg/kg (Rattus norvegicus [8]) [%],other results
Cc1[nH]c2ccc(O)cc2c1CCN,41,1220,–,–,inhibition in vivo at 0.05 mg/kg (Rattus norvegicus [1]): 66%; inhibition in vivo at 0.01 mg/kg (Rattus norvegicus [4]): 23%
Cc1nc(Cc2nc(-c3ccccc3)cs2)c[nH]1,0,226,–,–,inhibition in vivo at 0.1 mg/kg (Rattus norvegicus [5]): 7%
c1ccc(-c2csc(Cc3c[nH]cn3)n2)cc1,80,0.99,41,–,–
Cc1nccn1Cc1nc(-c2c[nH]c3ccccc23)cs1,0,> 1000,–,–,inhibition in vivo at 0.1 mg/kg (Rattus norvegicus [5]): 7%
Cc1[nH]cnc1Cc1nc(-c2c[nH]c3ccccc23)cs1,0,10.4,–,–,inhibition in vivo at 0.1 mg/kg (Rattus norvegicus [7]): 45%
Cc1[nH]cnc1Cc1nc(-c2ccccc2)cs1,0,1.5,11,86,inhibition in vivo at 1 mg/kg (Rattus norvegicus [9]): 67%
N=C(N)NCc1nc(-c2c[nH]c3ccccc23)cs1,60,3.3,–,82,inhibition in vivo at 0.002 mg/kg (Rattus norvegicus [10]): 51%; inhibition in vivo at 1 mg/kg (Rattus norvegicus [9]): 0%
c1ccc2c(-c3csc(Cc4c[nH]cn4)n3)c[nH]c2c1,14,14.2,–,–,inhibition in vivo at 0.1 mg/kg (Rattus norvegicus [7]): 63%
Cc1nccn1CC1CCc2c(c3ccccc3n2C)C1=O (centres undefined) [ONDANSETRON],0,–,–,90,inhibition in vivo at 0.002 mg/kg (Rattus norvegicus [10]): 43%
CN1[C@@H]2CC[C@H]1C[C@@H](OC(=O)c1c[nH]c3ccccc13)C2 [TROPISETRON],0,–,76,–,–
